Series [1] deals with T1, Muscarinic acetylcholine receptor M1 (Homo sapiens, UniProt P11229).
T1 sequence (P11229 whole entry): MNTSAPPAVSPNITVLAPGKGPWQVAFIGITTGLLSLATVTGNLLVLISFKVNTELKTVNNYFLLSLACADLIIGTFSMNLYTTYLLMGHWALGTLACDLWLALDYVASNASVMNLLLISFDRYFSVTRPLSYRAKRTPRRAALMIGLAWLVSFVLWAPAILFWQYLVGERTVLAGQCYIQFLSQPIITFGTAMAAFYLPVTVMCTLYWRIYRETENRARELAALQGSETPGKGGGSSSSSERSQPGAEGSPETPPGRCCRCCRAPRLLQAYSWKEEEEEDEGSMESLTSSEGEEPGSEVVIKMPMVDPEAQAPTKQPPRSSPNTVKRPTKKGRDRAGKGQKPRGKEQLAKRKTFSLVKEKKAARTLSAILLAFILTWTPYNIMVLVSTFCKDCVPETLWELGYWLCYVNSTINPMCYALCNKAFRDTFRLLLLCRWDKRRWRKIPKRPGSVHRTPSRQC
Nature of the series: Positive allosteric modulation of human muscarinic acetylcholine receptor M1 expressed in CHO cells assessed as increase in acetylcholine-induced calcium mobilization preincubated for 10 mins followed by acetylcholine addition by Fluo-8-AM dye based FLIPR assay. It counts as ADME, cell-based. In short, it runs like this: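 M1 potentiation (PAM) format: calcium mobilization read on a FLIPR plate reader with an EC20 concentration of ACh present. EC50 is the geometric mean of at least three experiments.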
On the technique in general: Calcium assays in cells follow changes in intracellular calcium, usually with a dye or a luminescent sensor.

The nature of series [2]: Unbound plasma concentration in rat at 2 mg/kg, po or 0.5 mg/kg, iv administered as single bolus dose. It counts as ADME, organism-based. In short, it runs like this: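 Rat PK: IV bolus given as a solution, 0.5 mg/kg in 20% HPBCD; oral dose given as a suspension, 2 mg/kg in 0.5% methylcellulose. Fraction unbound in plasma determined.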
Series [3] addresses T2, Muscarinic acetylcholine receptor M2 (Homo sapiens, UniProt P08172).
T2 sequence (P08172 whole entry): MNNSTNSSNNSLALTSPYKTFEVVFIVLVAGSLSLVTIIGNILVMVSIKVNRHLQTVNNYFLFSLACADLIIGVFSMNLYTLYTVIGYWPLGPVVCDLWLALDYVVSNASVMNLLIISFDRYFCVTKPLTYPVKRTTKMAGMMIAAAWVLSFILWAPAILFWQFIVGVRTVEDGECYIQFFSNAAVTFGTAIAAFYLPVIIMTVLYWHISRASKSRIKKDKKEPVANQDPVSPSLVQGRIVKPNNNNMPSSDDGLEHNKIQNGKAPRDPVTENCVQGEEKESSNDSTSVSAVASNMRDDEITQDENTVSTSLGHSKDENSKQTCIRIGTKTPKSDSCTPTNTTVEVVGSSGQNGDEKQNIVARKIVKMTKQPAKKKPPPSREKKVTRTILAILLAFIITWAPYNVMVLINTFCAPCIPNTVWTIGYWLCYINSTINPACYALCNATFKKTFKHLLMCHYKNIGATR
The experiment in a line: Agonist activity at human muscarinic acetylcholine receptor M2 expressed in CHO cells assessed as increase in cAMP accumulation after 2 hrs by cAMP-Glo assay. It counts as cell-based. In short, it runs like this:
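Recombinant functional human M2–M5 assays, each run in agonist and PAM modes at concentrations up to 10 μM.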

The nature of series [4]: Selectivity ratio of EC50 for human muscarinic acetylcholine receptor M5 expressed in CHO cells to EC50 for human muscarinic acetylcholine receptor M1 expressed in CHO cells. It counts as ADME, cell-based.
Series [5] has as its target T1, Muscarinic acetylcholine receptor M1. The experiment in a line: Activity at human muscarinic acetylcholine receptor M1 expressed in CHO cells by beta-arrestin recruitment assay. The format is cell-based.
Series [6] shares this target. The experiment in a line: Ratio of intrinsic activity at human muscarinic acetylcholine receptor M1 expressed in CHO cells by beta-arrestin recruitment assay to intrinsic activity at human muscarinic acetylcholine receptor M1 expressed in CHO cells assessed as increase in calcium mobilization. It counts as ADME, cell-based.
For series [7] the target is unchanged. The experiment in a line: Agonist activity at human muscarinic acetylcholine receptor M1 expressed in CHO cells at 30 uM by beta-arrestin recruitment assay relative to acetylcholine. The format is cell-based.
Series [8] has as its system Plasma. Nature of the series: Unbound plasma concentration in scopolamine-induced memory impairment Wistar rat model at 1 mg/kg, sc measured after 1.25 hrs by LC-MS/MS analysis. It counts as ADME, organism-based. Particulars: in vivo. In short, it runs like this:
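Rats from a satellite group of the scopolamine (0.32 mg/kg) Morris water maze study, N = 2/dose. Dosed sc as a solution in 20% hydroxypropyl β-cyclodextrin. Compound concentrations measured in plasma only at T = 1.25 h.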

The test system of series [9] is Brain. Nature of the series: Unbound brain concentration in scopolamine-induced memory impairment Wistar rat model at 3.2 mg/kg, sc measured after 1.25 hrs by LC-MS/MS analysis. It counts as ADME, organism-based. Particulars: in vivo.
The test system of series [10] is Rattus norvegicus. The experiment in a line: Unbound Cmax in rat plasma at 1 mg/kg, po administered as single dose. It counts as ADME, organism-based. The note with it: in vivo. In short, it runs like this:
(§1)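 Rats (3/sex/dose) dosed orally once, 1 or 5 mg/kg as a 0.5% methylcellulose suspension.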

Series [11] concerns Rattus norvegicus. Nature of the series: Unbound Cmax in rat plasma at 5 mg/kg, po administered as single dose. It counts as ADME, organism-based. Particulars: in vivo. The procedure, abridged:
as §1

Series [12] concerns Rattus norvegicus. The experiment in a line: Unbound AUC (0 to 24 hrs) in rat plasma at 1 mg/kg, po administered as single dose. It counts as ADME, organism-based. Particulars: in vivo. The procedure, abridged: as §1
Series [13] concerns Rattus norvegicus. Nature of the series: Unbound AUC (0 to 24 hrs) in rat plasma at 5 mg/kg, po administered as single dose. The format is ADME, organism-based. Particulars: in vivo. The procedure, abridged:
as §1

For series [14], the system named is Canis familiaris. Nature of the series: Toxicity in dog assessed as ataxia at 15 mg/kg, po administered as single dose using spray dried dispersion formulation after 0.8 hrs. It counts as organism-based, Canis lupus familiaris. Particulars: in vivo. The procedure, abridged: (§2)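 Dog single oral dose escalation: 1/sex at 5 mg/kg for each formulation; 1 female at 15 mg/kg. Spray-dried dispersion: 23% drug loading with 0.5% methylcellulose and 100 mM citrate buffer. Clinical signs timed in approximate hours postdose; unbound plasma Cmax.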

Series [15] has as its system Canis familiaris. The experiment in a line: Cholinergic toxicity in dog assessed as increased activity at 15 mg/kg, po administered as single dose using spray dried dispersion formulation after 1 hr. It counts as organism-based, Canis lupus familiaris. Particulars: in vivo. The procedure, abridged: as §2
The subject of series [16] is Canis familiaris. Nature of the series: Toxicity in dog assessed as unbound Cmax in brain required to show convulsions at 15 mg/kg, po administered as single dose using spray dried dispersion formulation. The format is organism-based, Canis lupus familiaris. The note with it: in vivo.
A short description of series [17]: Ratio of unbound Cmax in rat brain assessed as convulsions at 45 mg/kg, po administered as single dose to unbound brain concentration for agonist activity at muscarinic acetylcholine receptor M1 in C57BL/6 mouse assessed as required to show 2 fold increase in IP1 accumulation in striatum at 1 to 10 mg/kg, sc. The format is organism-based.

Usually EC50 stands for the midpoint of the concentration-response curve. Broadly, the fraction unbound is free concentration divided by total concentration. Read a high fraction unbound as weak binding. `Cc1cc2c(cc1Cc1ccc(-c3cocn3)cc1)C(=O)N([C@H]1CCOC[C@@H]1O)C2`: the values for the EC50 in series [1] and in series [3] were 0.047 µM and over 10 µM, respectively. In addition, the free fraction (fraction unbound) in series [2] came out at 0.035. For the same compound, in series [4], the “Ratio EC50” value was over 200. In addition, in series [5], the Kb worked out at 8 µM. The Ratio in series [6] is given as 1.4. The Activity in [7] is recorded as 50%; in series [14], “Toxic”; in series [15] it was “Toxic”. Besides, the “Cp(f)” value in series [8] is on record as 66 nM. Moreover, the “Drug uptake(free)” value in [9] turned out to be 40 nM. Moreover, the fCmax in [10] is on record as 73 nM; in series [11], 313 nM; in series [16], 320 nM. Also, the fAUC in series [12] is 1.048 µM·h; in series [13] it was 4.927 µM·h. In [17], the selectivity ratio turned out to be 20.

The values are drawn from ChEMBL document CHEMBL4017487, “Design and Synthesis of γ- and δ-Lactam M1 Positive Allosteric Modulators (PAMs): Convulsion and Cholinergic Toxicity of an M1-Selective PAM with Weak Agonist Activity” (J Med Chem, 2017).
